Reference: ChEMBL document CHEMBL3259568 (Bioorg Med Chem, 2014)

Tests used:
[1] = system: Rattus norvegicus; experiment: Ulcerogenic activity in albino rat stress model assessed as ulcer index at 10 mg/kg, po after 7 hrs; format: toxicity, organism-based; parameters: dose 10 mg/kg, route oral; settings: in vivo
In short: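 Albino rats of either sex (170–250 g), six per group, starved 48 h with water, dosed orally 10 mg/kg in sodium CMC; killed 7 h later. Stomach opened along greater curvature and everted; lesions counted in five size classes (pinpoint to >4 mm) to give ulcer index, reported as min–max range.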

[2] = system: Mus musculus; experiment: Acute toxicity in albino mouse assessed as effect on autonomic profile at 2000 mg/kg, po measured for 3 hrs; format: organism-based; parameters: dose 2000 mg/kg, route oral; settings: in vivo
In short: (§1)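 OECD guideline test. Albino mice of either sex, 20–25 g, six per group, fasted 24 h with water ad libitum. Compounds suspended in 0.5% aqueous sodium CMC and given orally in increasing doses of 10, 20, 100, 200, 1000 and 2000 mg/kg b.w. Animals watched continuously for 3 h for general behavioural, neurological and autonomic profiles, then every 30 min for 3 h, then up to 24 h or until death.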

[3] = system: Mus musculus; experiment: Acute toxicity in albino mouse assessed as effect on neurological profile at 2000 mg/kg, po measured for 3 hrs; format: organism-based; parameters: dose 2000 mg/kg, route oral; settings: in vivo; in short: as §1
[4] = system: Rattus norvegicus; experiment: Acute antiinflammatory activity in albino rat assessed as inhibition of carrageenan-induced paw edema at 10 mg/kg, po administered 1 hr followed by carrageenan challenge measured at 4 hrs by plethysmometric analysis relative to control; format: functional
In short: (§2)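 Male albino rats (170–220 g), fasted ≥12 h with water, six per group. Oral dosing in 0.5% sodium CMC (control 1 ml vehicle), then 1 h later subplantar 0.05 ml of 1% carrageenan into left hind footpad. […] Mean ± SEM, ANOVA/Dunnett.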

[5] = system: Rattus norvegicus; experiment: Acute antiinflammatory activity in albino rat assessed as inhibition of carrageenan-induced paw edema at 10 mg/kg, po administered 1 hr followed by carrageenan challenge measured at 2 hrs by plethysmometric analysis relative to control; format: functional; in short: as §2
[6] = system: Mus musculus; experiment: Acute toxicity in albino mouse assessed as effect on general behavioral profile at 2000 mg/kg, po measured for 3 hrs; format: organism-based; parameters: dose 2000 mg/kg, route oral; settings: in vivo; in short: as §1
[7] = system: Mus musculus; experiment: Acute toxicity in albino mouse assessed as mortality at 2000 mg/kg, po measured continuously for 3 hrs followed by every 30 mins for next 3 hrs up to 24 hrs; format: organism-based; parameters: dose 2000 mg/kg, route oral; settings: in vivo; in short: as §1
[8] = system: Rattus norvegicus; experiment: Antipyretic activity in albino rat assessed as yeast-induced pyrexia at 10 mg/kg, po measured at 2 hrs by telethermometer (reference value: 38.20 degC); format: functional
In short: (§3)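 Male albino rats (170–230 g) given s.c. 2.5 ml 20% aqueous baker's yeast; rectal temperature by telethermometer before and at 18 h (taken as 0 h). Rats with 1–2 °C rise, six per group, dosed orally 30 min later (control 1 ml 0.5% sodium CMC). Temperature recorded hourly to 5 h; temperature index = sum of mean changes from 0 h.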

[9] = system: Rattus norvegicus; experiment: Antipyretic activity in albino rat assessed as yeast-induced pyrexia at 10 mg/kg, po measured at 1 hr by telethermometer (reference value: 38.26 degC); format: functional; in short: as §3
[10] = target: T1, Prostaglandin G/H synthase 1 (Ovis aries) (UniProt P05979); experiment: Inhibition of ovine COX1 peroxidase activity assessed as reduction of PGG2 to PGH2 by measuring oxidized TMPD level at 10 ug/ml by colorimetric assay relative to control
T1 sequence (whole entry): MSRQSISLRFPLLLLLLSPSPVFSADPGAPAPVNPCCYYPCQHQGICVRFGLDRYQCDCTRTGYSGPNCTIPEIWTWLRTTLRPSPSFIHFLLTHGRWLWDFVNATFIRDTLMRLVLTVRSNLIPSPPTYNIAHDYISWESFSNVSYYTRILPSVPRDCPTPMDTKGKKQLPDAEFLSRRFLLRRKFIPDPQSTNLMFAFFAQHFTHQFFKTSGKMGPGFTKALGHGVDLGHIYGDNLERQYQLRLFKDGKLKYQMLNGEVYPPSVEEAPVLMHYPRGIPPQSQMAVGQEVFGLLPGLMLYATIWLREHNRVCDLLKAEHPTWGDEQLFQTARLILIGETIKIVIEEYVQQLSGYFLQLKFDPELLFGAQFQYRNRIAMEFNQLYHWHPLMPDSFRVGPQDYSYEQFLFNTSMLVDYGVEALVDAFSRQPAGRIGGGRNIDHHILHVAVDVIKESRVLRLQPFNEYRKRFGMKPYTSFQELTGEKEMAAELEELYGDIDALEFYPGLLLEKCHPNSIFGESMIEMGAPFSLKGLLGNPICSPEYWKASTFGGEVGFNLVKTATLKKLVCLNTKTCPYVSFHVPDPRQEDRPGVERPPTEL

[11] = system: Rattus norvegicus; experiment: Antipyretic activity in albino rat assessed as decrease in yeast-induced pyrexia by measuring temperature index at 10 mg/kg, po measured over 5 hrs by telethermometer (reference value: 1.04 degC); format: functional; in short: as §3
[12] = system: Mus musculus; experiment: Analgesic activity in albino mouse assessed as protection against glacial acetic acid-induced writhing at 10 mg/kg, po administered 0.5 hrs followed by glacial acetic acid challenge measured for 15 mins relative to control; format: functional
In short: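 Mice (20–25 g) pre-screened 24 h earlier with i.p. 10 ml/kg 0.6% glacial acetic acid; only responders used. Oral dosing as suspension in 0.5% sodium CMC 30 min before acetic acid challenge. Writhing episodes counted for 15 min; group means versus vehicle control; ANOVA with Dunnett test.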

[13] = target: T2, Prostaglandin G/H synthase 1 (Ovis aries, UniProt P05979); experiment: Inhibition of ovine COX1 peroxidase activity assessed as reduction of PGG2 to PGH2 by measuring oxidized TMPD level by colorimetric assay
T2 sequence (P05979 whole entry): T1 sequence (whole entry)

[14] = system: Rattus norvegicus; experiment: Antipyretic activity in albino rat assessed as yeast-induced pyrexia at 10 mg/kg, po measured at 3 hrs by telethermometer (reference value: 38.11 degC); format: functional; in short: as §3
[15] = system: Rattus norvegicus; experiment: Antipyretic activity in albino rat assessed as yeast-induced pyrexia at 10 mg/kg, po measured at 5 hrs by telethermometer (reference value: 37.89 degC); format: functional; in short: as §3
[16] = system: Rattus norvegicus; experiment: Antipyretic activity in albino rat assessed as yeast-induced pyrexia at 10 mg/kg, po measured at 4 hrs by telethermometer (reference value: 38 degC); format: functional; in short: as §3

Structure (SMILES) | UI [1] | Activity [2] | Activity [3] | inhibition in vivo at 10 mg/kg [4] [%] | inhibition in vivo at 10 mg/kg [5] [%] | Activity [6] | Activity [7] | T [8] [°C] | T [9] [°C] | inhibition [10] [%] | T [11] [°C] | Activity [12] [%] | IC50 [13] [µM] | T [14] [°C] | T [15] [°C] | T [16] [°C]
CC(C(=O)O)c1ccc(-c2ccccc2)c(F)c1 (stereo unspecified) [FLURBIPROFEN] | 5.9 |  |  |  |  |  |  |  |  |  |  |  |  |  |  | 
CC1CCN(Cn2nc(Cc3ccccc3Nc3c(Cl)cccc3Cl)oc2=S)CC1 |  | Non-toxic | Non-toxic | 33.8 | 36.9 | Non-toxic | Non-toxic |  |  |  |  |  |  |  |  | 
S=c1oc(Cc2ccccc2Nc2c(Cl)cccc2Cl)nn1CNc1cccc(Cl)c1 | 2.1 | Non-toxic | Non-toxic | 74.4 | 71.8 | Non-toxic | Non-toxic | 38.6 | 38.9 | 25 | 5.4 | 82.2 | > 50 | 38.1 | 37.2 | 37.8
CCN1CCN(Cn2nc(Cc3ccccc3Nc3c(Cl)cccc3Cl)oc2=S)CC1 | 1.9 | Non-toxic | Non-toxic | 68.9 | 63.1 | Non-toxic | Non-toxic | 38.3 | 39.2 | 28.4 | 6.6 | 81 | > 50 | 37.9 | 37.1 | 37.7
CC1CCCCN1Cn1nc(Cc2ccccc2Nc2c(Cl)cccc2Cl)oc1=S (stereo unspecified) |  | Non-toxic | Non-toxic | 36.6 | 39.4 | Non-toxic | Non-toxic |  |  |  |  |  |  |  |  | 
S=c1oc(Cc2ccccc2Nc2c(Cl)cccc2Cl)nn1CNc1ccccc1Cl | 3.2 | Non-toxic | Non-toxic | 61.3 | 59.4 | Non-toxic | Non-toxic | 37.77 | 37.74 | 27.8 | 3.06 | 77.6 | > 50 | 37.36 | 37.11 | 37.06
S=c1oc(Cc2ccccc2Nc2c(Cl)cccc2Cl)nn1CN1CCOCC1 | 2.6 | Non-toxic | Non-toxic | 63.8 | 64.3 | Non-toxic | Non-toxic | 37.55 | 37.7 | 34.1 | 3.91 | 77 | > 50 | 37.13 | 37.15 | 37.06
S=c1oc(Cc2ccccc2Nc2c(Cl)cccc2Cl)nn1CN1CCNCC1 |  | Non-toxic | Non-toxic | 56.5 | 51.4 | Non-toxic | Non-toxic |  |  | 43.2 |  | 75.9 | > 50 |  |  | 
